Results from ChEMBL document CHEMBL5608214, “Novel tetrasubstituted 5-Arylamino pyrazoles able to interfere with angiogenesis and Ca2+ mobilization” (Eur J Med Chem, 2024).
Active and inactive are the calls of the source. The calls are words filed in the database; no cut-off is given here.

Assays:
HUVEC [1] = assay: Anti-angiogenetic activity in human HUVEC cells assessed as relative tube length at 10 uM incubated for 12 hrs by microscopy; type: functional
Method in brief: (§1)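 HUVEC seeded at 2 × 10⁴ cells/well onto gelled Matrigel (mixed 1:1 with EGM-2, set 30 min at 37 °C). Cells were exposed to test agents at 10 μM for 12 h with no stimulus; untreated wells served as control. Tube long axis and branching points were counted in 10 random fields per well at 10× (Angiogenesis Analyzer), giving mean tube length per well. Mean of at least three independent experiments.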

HUVEC [2] = assay: Anti-angiogenetic activity in human HUVEC cells assessed as number of tube branching points at 10 uM incubated for 12 hrs by microscopy; type: functional; method in brief: as §1
[3] = Antiproliferative activity against human GM06114 cells assessed as cell growth at 10 uM incubated for 48 hrs by MTT assay relative to control; type: toxicity, cell-based; conditions: read-out: Activity
Method in brief: (§2)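 Cells in DMEM with 10 % FBS, 2 mM glutamine and pen-strep, 37 °C, 5 % CO₂, plated to reach 80–90 % confluence at endpoint. At 16 h, compounds were added from a 10 mM DMSO stock to 10 μM final. After 48 h, MTT (2 mg/mL in PBS) was added for 4 h, formazan dissolved in DMSO, and OD read at 570 nm. Results are % of solvent control; three runs, six replicates each, mean ± SD.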

SK-BR-3 = assay: Antiproliferative activity against human SK-BR-3 cells assessed as cell growth at 10 uM incubated for 48 hrs by MTT assay relative to control; type: functional; conditions: read-out: Activity; method in brief: as §2
MDA-MB-231 = assay: Antiproliferative activity against human MDA-MB-231 cells assessed as cell growth at 10 uM incubated for 48 hrs by MTT assay relative to control; type: functional; conditions: read-out: Activity; method in brief: as §2
A549 = assay: Antiproliferative activity against human A549 cells assessed as cell growth at 10 uM incubated for 48 hrs by MTT assay relative to control; type: functional; conditions: read-out: Activity; method in brief: as §2
HeLa = assay: Antiproliferative activity against human HeLa cells assessed as cell growth at 10 uM incubated for 48 hrs by MTT assay relative to control; type: functional; conditions: read-out: Activity; method in brief: as §2
SK-OV-3 = assay: Antiproliferative activity against human SK-OV-3 cells assessed as cell growth at 10 uM incubated for 48 hrs by MTT assay relative to control; type: functional; conditions: read-out: Activity; method in brief: as §2
HepG2 = assay: Antiproliferative activity against human HepG2 cells assessed as cell growth at 10 uM incubated for 48 hrs by MTT assay relative to control; type: functional; conditions: read-out: Activity; method in brief: as §2
SK-MEL-28 = assay: Antiproliferative activity against human SK-MEL-28 cells assessed as cell growth at 10 uM incubated for 48 hrs by MTT assay relative to control; type: functional; conditions: read-out: Activity; method in brief: as §2
[4] = Antiproliferative activity against human HUVEC cells assessed as cell growth at 10 uM incubated for 48 hrs by MTT assay relative to control; type: toxicity, cell-based; conditions: read-out: Activity; method in brief: as §2
MCF7 = assay: Antiproliferative activity against human MCF7 cells assessed as cell growth at 10 uM incubated for 48 hrs by MTT assay relative to control; type: functional; conditions: read-out: Activity; method in brief: as §2
HUVEC [5] = assay: Inhibition of cell invasion in human HUVEC cells assessed as number of cells at 10 uM incubated for 24 hrs by transwell assay; type: functional
Method in brief: (§3)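 Transwell inserts with 8.0 pore size were coated with Matrigel 1:3 in serum-free medium. HUVEC (2 × 10⁴/insert) went in serum-free medium in the upper chamber, with treatments (10 μM) in growth medium below, for 24 h at 37 °C. Filters were fixed in 4 % paraformaldehyde then methanol and stained with 0.5 % crystal violet. Cells on the lower surface were counted in ten random fields at 10×. n = 3.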

HUVEC [6] = assay: Effect on conformation of actin filament organization in human HUVEC cells at 10 uM treated for 24 hrs by immunofluorescence assay; type: functional, cell-based
Method in brief: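 HUVEC were left untreated or treated 24 h at 10 μM final. Cells were then fixed on coverslips in 4 % paraformaldehyde, permeabilized with 0.2 % Triton X-100 and blocked with 20 % goat serum. F-actin was stained with FITC-phalloidin (5 µg/ml, 2 h, room temperature, dark) and nuclei with Hoechst 33342. Cells were imaged by confocal microscopy.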

[7] = Effect on intracellular calcium signaling in human HUVEC cells assessed as inhibition of calcium mobilization by measuring fluorescence intensity at 10 uM incubated for 1 hr by Fluo-4 a.m. cytofluorimetric assay relative to control; type: functional; design: scale not given: the % may be the effect or the level left
Method in brief: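 Trypsinized HUVEC at 5 × 10⁵/ml were treated with compounds at 10 μM in PBS for 1 h at room temperature, washed, then loaded with 2.5 μM Fluo-4 AM (0.06 % DMSO final) for 45 min at 37 °C. Fluorescence was read by flow cytometry with a 530/30 filter. Ionomycin served as positive control and EDTA (added 15 min before) as negative control. n = 3, mean ± SD.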

HUVEC [8] = assay: Anti-angiogenetic activity in human HUVEC cells assessed as number of tube branching points at 10 uM incubated for 12 hrs in presence of tumor secretome from human MIA PaCa-2 cell supernatant by microscopy (reference value: 17); type: functional
HUVEC [9] = assay: Inhibition of cell invasion in human HUVEC cells at 10 uM incubated for 24 hrs by transwell assay; type: functional, cell-based; method in brief: as §3
HUVEC [10] = assay: Anti-angiogenetic activity in human HUVEC cells assessed as reduction in tube length at 10 uM incubated for 12 hrs by microscopy; type: functional, cell-based; method in brief: as §1
HUVEC [11] = assay: Anti-angiogenetic activity in human HUVEC cells assessed as reduction in tube branching at 10 uM incubated for 12 hrs by microscopy; type: functional, cell-based; method in brief: as §1
HUVEC [12] = assay: Anti-angiogenetic activity in human HUVEC cells assessed as relative tube length at 10 uM incubated for 12 hrs in presence of tumor secretome from human MIA PaCa-2 cell supernatant by microscopy (reference value: 108); type: functional
HUVEC [13] = assay: Inhibition of cell migration in human HUVEC cells at 10 uM incubated for 24 hrs by wound healing assay; type: functional, cell-based
Method in brief: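 Confluent HUVEC monolayers (2 × 10⁵/well, 24 h) were scratched with a p10 tip and treated at 10 μM with mitomycin C 10 μg/ml to block mitosis. Wounds were photographed at 0 and 24 h (4× phase contrast). Migration was taken as the change in distance covered by the wound edges. n = 3 independent experiments, mean ± SD.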

Compound | Activity (HUVEC [1]) | Activity (HUVEC [2]) | viability at 48 h, 10 µM [3] | growth at 10 µM (SK-BR-3) | growth at 10 µM (MDA-MB-231) | growth at 10 µM (A549) | growth at 10 µM (HeLa) | growth at 10 µM (SK-OV-3) | growth at 10 µM (HepG2) | growth at 10 µM (SK-MEL-28) | viability at 48 h, 10 µM [4] | growth at 10 µM (MCF7) | Activity (HUVEC [10]) | Activity (HUVEC [11]) | further results
CCOC(=O)c1c(Nc2ccc(C)cc2)nn(CC(O)c2ccccc2)c1N (stereo not drawn) | 48 | 17 |  |  |  |  |  |  |  |  |  |  |  |  | 
CCOC(=O)c1c(Nc2ccc(OC)cc2)nn(CC(O)c2ccccc2)c1N (stereo not drawn) |  |  | 70% | 115% | 147% | 100% | 111% | 102% | 115% | 134% | 99% | 98% |  |  | 
CCCC(O)Cn1nc(Nc2cccc3ccccc23)c(C(=O)OCC)c1N (stereo not drawn) | <20 | <15 | 104% | 110% | 106% | 86% | 82% | 108% | 104% | 103% | 94% | 109% |  |  | 
CCCC(O)Cn1ncc(C(=O)OCC)c1NC(=O)Nc1cccc(C(F)(F)F)c1 (stereo not drawn) | 21 | 19 |  |  |  |  |  |  |  |  |  |  |  |  | Activity (HUVEC [5]): 383; Activity (HUVEC [6]): Active; Activity [7]: 20%
CCOC(=O)c1c(Nc2cccc(C(F)(F)F)c2)nn(CC(O)c2ccccc2)c1N (stereo not drawn) |  |  | 80% | 122% | 162% | 88% | 107% | 108% | 131% | 124% | 92% | 99% |  |  | 
CCCC(O)Cn1nc(Nc2ccccc2Cl)c(C(=O)OCC)c1N (stereo not drawn) |  |  | 85% | 121% | 107% | 106% | 116% | 102% | 119% | 132% | 95% | 110% |  |  | 
CCCC(O)Cn1nc(Nc2ccccc2)c(C(=O)OCC)c1N (stereo not drawn) | <20 | <15 | 112% | 107% | 103% | 115% | 97% | 104% | 106% | 97% | 100% | 110% | Active | Active | Activity (HUVEC [5]): 364; Activity (HUVEC [8]): ~8; Activity (HUVEC [6]): Active; inhibition (HUVEC [9]): Active; Activity [7]: 23%; Activity (HUVEC [12]): 55; inhibition (HUVEC [13]): Active
CCOC(=O)c1c(Nc2cccc(Cl)c2)nn(CC(O)c2ccccc2)c1N (stereo not drawn) |  |  | 65% | 120% | 135% | 88% | 113% | 100% | 113% | 144% | 93% | 101% | Active | Active | 
CCCC(O)Cn1nc(Nc2ccc(OC)cc2)c(C(=O)OCC)c1N (stereo not drawn) |  |  | 75% | 106% | 143% | 98% | 111% | 110% | 110% | 120% | 95% | 109% | Active | Active | 
CCOC(=O)c1c(Nc2ccccc2Cl)nn(CC(O)c2ccccc2)c1N (stereo not drawn) |  |  | 63% | 117% | 115% | 72% | 98% | 100% | 111% | 136% | 93% | 112% |  |  | 
CCOC(=O)c1c(Nc2ccc(Cl)c(Cl)c2)nn(CC(O)c2ccccc2)c1N (stereo not drawn) |  |  | 77% | 111% | 144% | 70% | 74% | 111% | 100% | 135% | 93% | 88% |  |  | 
CCCC(O)Cn1nc(Nc2ccc(Cl)c(Cl)c2)c(C(=O)OCC)c1N (stereo not drawn) |  |  | 87% | 127% | 176% | 94% | 119% | 116% | 116% | 137% | 93% | 107% | Active | Active | 
CCCC(O)Cn1nc(Nc2ccc(C)cc2)c(C(=O)OCC)c1N (stereo not drawn) | <20 | <15 | 72% | 123% | 158% | 92% | 109% | 119% | 119% | 137% | 96% | 111% | Active | Active | 
CCCC(O)Cn1nc(Nc2cccc(C(F)(F)F)c2)c(C(=O)OCC)c1N (stereo not drawn) |  |  | 71% | 118% | 109% | 66% | 77% | 102% | 69% | 113% | 100% | 80% |  |  | 
CCOC(=O)c1c(Nc2cccc3ccccc23)nn(CC(O)c2ccccc2)c1N (stereo not drawn) | <20 | <15 | 81% | 118% | 149% | 88% | 104% | 116% | 118% | 141% | 98% | 97% | Active | Active | 
CCCC(O)Cn1nc(Nc2cccc(Cl)c2)c(C(=O)OCC)c1N (stereo not drawn) |  |  | 82% | 113% | 168% | 85% | 100% | 118% | 90% | 122% | 97% | 95% | Active | Active | Activity (HUVEC [5]): 491; Activity (HUVEC [8]): ~8; Activity (HUVEC [6]): Active; inhibition (HUVEC [9]): Active; Activity [7]: 21%; Activity (HUVEC [12]): 55; inhibition (HUVEC [13]): Active
